Experiment [1] deals with pure human MYC C171Y mutant protein (Homo sapiens, UniProt P01106, C186Y). Description: Gel-based ABPP with pure C171Y mutant MYC protein. Format: binding. Conditions: 50 μM, 2 h, 37°C. The gist of the method:
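Pure human wild-type and C171Y MYC (0.3 μg in 50 μl PBS) labelled directly with alkyne probe (50 μM) for 2 h at 37 °C. Rhodamine-azide (1 μM final) attached by CuAAC, 1 h at room temperature. Samples run on reducing SDS/PAGE (4–20% gels), fixed in acetic acid/ethanol, and imaged by in-gel rhodamine fluorescence; silver stain used for loading.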

Experiment [2] concerns MYC transcriptional activity. Description: MYC luciferase reporter assay in HEK293T cells. Conditions: for activity in MYC luciferase reporter assay: dose response, Table S4. Format: cell-based, human. The procedure, abridged: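 HEK293T cells (DMEM, 10% FBS) seeded at 35,000/well and transfected with Lipofectamine 2000 (complexes formed 25 min at room temperature). Reporter: firefly luciferase driven by TATA box plus tandem E-box repeats; negative control lacked response elements. Cells treated with DMSO or test compound (50 μM screen, or dose series) for 24 h. Firefly and Renilla read; blank subtracted, Firefly:Renilla calculated per well, then normalised to vehicle. n=3.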
On the technique in general: A reporter such as luciferase makes a cellular process visible.

A further experiment deals with endogenous c-MYC (Homo sapiens, UniProt P01106). In words: EN4-alkyne-4 enrichment of endogenous MYC in cells. Format: cell-based. The note with it: 231MFP cells, 50 μM, 4 h, in situ. The gist of the method: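 231MFP cells at 70% confluency exposed in situ to DMSO or 50 μM alkyne probe for 4 h. Cells lysed by sonication and lysates normalised to 3.2 mg/mL. Probe-labelled proteins conjugated by CuAAC and pulled down. c-MYC in the pulldown detected by blotting; input c-MYC and vinculin also shown. n=3 biological replicates, quantified.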

In another experiment the test system is C171Y FLAG-MYC. Description: MYC luciferase reporter in HEK293T cells expressing C171Y versus WT FLAG-MYC. Format: cell-based, human. The note with it: 50 μM, 24 h. The procedure, abridged:
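HEK293T cells seeded at 35,000/well and co-transfected with the MYC E-box luciferase reporter plus 1 μg/well FLAG-eGFP, FLAG-wild-type or FLAG-C171Y c-MYC plasmid (site-directed mutant), using Lipofectamine 2000 at 3:1 to DNA. Treated with DMSO or 50 μM test compound for 24 h. Blank-subtracted Firefly:Renilla expressed relative to DMSO set to 1; FLAG expression checked by Western blot.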

A further experiment deals with MYC (Homo sapiens, UniProt P01106). Description: Cellular thermal shift assay. Conditions: 231MFP cells, 50 μM, 2 h. In kind it is cell-based. The procedure, abridged: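 231MFP cells (L15, 10% FBS, 37 °C, 0% CO2) at 80% confluence were exposed to test compound or DMSO at 50 μM for 120 min. They were then resuspended in PBS with protease inhibitors, still containing compound or DMSO, and heated for 3 min at eight temperatures (37.0–58.0 °C). After 3 min at 25 °C, cells were freeze-thaw lysed and spun at 20,000 g. Soluble c-MYC, MAX and GAPDH were measured by Western blot densitometry, relative to DMSO.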

A further experiment concerns MIZ1 or ZBTB17. Description: MIZ1/ZBTB17 level with EN4 treatment. In kind it is cell-based. Conditions: Fig. S3f.
In experiment [3] the test system is MYC-transformed mammary epithelial MCF10A cells. In words: Serum-free cell survival, MYC-expressing MCF10A. Format: cell-based, human. The note with it: 48 h. The gist of the method:
(§1)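 MCF10A parental or MYC-overexpressing cells (maintained in DMEM/F12K with 5% horse serum, EGF, cholera toxin, insulin and hydrocortisone) seeded at 40,000/well and allowed to adhere overnight. Treated with DMSO or test compound in serum-free medium for 48 h. Fixed and stained with formalin/Hoechst 33342, then imaged. Survival normalised to the DMSO control of each line set to 1; unpaired two-tailed t-test.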

Experiment [4] deals with MYC transcriptional activity. Description: MYC luciferase reporter upon JUN knockdown. In kind it is cell-based, human. Conditions: HEK293T, siJUN, 24 h.
The next experiment has as its system MYC target genes. In words: RNA sequencing of EN4-treated 231MFP cells. In kind it is cell-based, human. Conditions: 50 μM, 24 h. The gist of the method: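 231MFP cells seeded in 6 cm dishes and treated with DMSO or 50 μM test compound for 24 h before RNA sequencing. Transcript changes reported as log₂ fold change of treated versus DMSO controls.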
The subject of another experiment is parental MCF10A cells. In words: Serum-free cell survival, parental MCF10A. Format: cell-based, human. Conditions: 48 h. The gist of the method:
as §1

In the next experiment the target is pure human c-JUN protein (Homo sapiens, UniProt P05412). In words: Gel-based ABPP with pure JUN protein. Format: binding. Conditions: Fig. S3b. The procedure, abridged: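 Recombinant pure human c-JUN (0.1 μg) was pretreated with DMSO or test compound in 25 μl PBS for 1 h at 37 °C. It was then labeled with 200 nM IA-rhodamine for 1 h at room temperature. Samples were denatured in reducing Laemmli buffer at 90 °C for 5 min, separated on 4–20% SDS/PAGE gels, fixed, and read by in-gel fluorescence.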

A further experiment has as its target pure human MYC protein (Homo sapiens, UniProt P01106). In words: Gel-based ABPP with pure MYC protein. In kind it is binding. Conditions: pre-incubation 30 min 37°C, then EN4-alkyne-2 50 μM 2 h. The procedure, abridged: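 Pure human full-length MYC (0.3 μg in 50 μl PBS) pre-treated with DMSO or test compound for 30 min at 37 °C, then labelled with alkyne probe (50 μM) for 2 h at 37 °C. Rhodamine-azide (1 μM final) attached by CuAAC, 1 h at room temperature. Samples heated at 90 °C for 5 min in reducing Laemmli buffer, run on 4–20% gels, fixed, and read by in-gel fluorescence; silver stain used for loading.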

In experiment [5] the target is purified recombinant human MYC/MAX complex (Homo sapiens, UniProt P01106). Description: MYC/MAX in vitro DNA binding to E-box consensus sequence. Format: biochemical. The procedure, abridged: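 Human full-length c-MYC (0.2 μg) was pre-incubated for 30 min at 37 °C with DMSO or test compound diluted from 50 mM DMSO stock into dPBS. MAX (0.2 μg) was then added, and the mixture was transferred to wells coated with the E-box consensus sequence for 1 h binding. Bound complex was detected with primary and secondary antibodies following a commercial transcription-factor kit protocol. IC50 was derived from the dose-response.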

In experiment [6] the test system is 231MFP breast tumor xenograft. Description: 231MFP tumor xenograft study. In kind it is in vivo. Conditions: 50 mg/kg ip once per day, started 14 days after implantation, SCID mice. The procedure, abridged: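 Female C.B17 SCID mice (6–8 weeks) received 1 × 10⁶ 231MFP cells subcutaneously in the flank, suspended in serum-free medium. From 2 weeks after implantation, vehicle (18:1:1 PBS/ethanol/PEG40) or 50 mg/kg test compound was given ip once daily. Tumour size measured weekly by calipers; unpaired two-tailed t-test.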

Experiment [7] addresses C171Y mutant MYC protein (with MAX) (Homo sapiens, UniProt P01106, C186Y). In words: MYC/MAX in vitro DNA binding with C171Y mutant MYC. Format: biochemical. The note with it: 50 μM. The procedure, abridged: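 Plate-based assay adapted from a c-Myc transcription factor kit. Test compound (50 μM; diluted from 50 mM DMSO stock into dPBS) or DMSO pre-incubated with 0.2 μg pure full-length wild-type or C171Y MYC for 30 min at 37 °C. Then 0.2 μg MAX added and the mixture bound to wells coated with the E-box consensus sequence for 1 h. Bound complex detected with primary and secondary antibodies.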

Experiment [8] has as its system CDK2, CDC25A and MYC protein levels. In words: Western blotting of MYC transcriptional targets in 231MFP cells. Format: cell-based, human. Conditions: 50 μM, 36 h. The gist of the method: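 231MFP cells treated with DMSO or 50 μM test compound for 36 h, with medium and treatment replenished at 24 h. CDK2, CDC25A and MYC levels measured by Western blot with vinculin as loading control. n=3 biological replicates; blots quantified; unpaired two-tailed t-test.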

In experiment [9] the test system is 231MFP breast cancer cells. In words: 231MFP cell proliferation. In kind it is cell-based, human. Conditions: 50 μM, daily treatment, 72 h. The gist of the method:
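231MFP cells (L15, 10% FBS, 37 °C, 0% CO2) seeded at 15,000/well in serum-containing L-15. Treated the next day with DMSO or test compound, with media and compound replaced daily for 72 h. Wells fixed and stained with 10% formalin plus Hoechst 33342 for 15 min at room temperature in the dark, washed and imaged. Reported as percent proliferation versus DMSO; unpaired two-tailed t-test.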

The next experiment has as its target MAX (Homo sapiens, UniProt P61244). In words: Cellular thermal shift assay. In kind it is cell-based. Conditions: 231MFP cells, 50 μM, 2 h. The procedure, abridged: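 231MFP cells at 80% confluence treated with DMSO or 50 μM test compound for 120 min, then resuspended in PBS with protease inhibitors and compound or DMSO kept present. Aliquots heated 3 min at eight temperatures (37.0–58.0 °C), held 3 min at 25 °C, lysed by three liquid-nitrogen freeze-thaw cycles and spun 20,000 g, 20 min, 4 °C. Soluble MAX measured by Western blot with GAPDH as loading control; band intensity quantified.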

Where only a bound is given, the exact number is not on record here.

purified recombinant human MYC/MAX complex, sequence (P01106 16-454, one chain of several): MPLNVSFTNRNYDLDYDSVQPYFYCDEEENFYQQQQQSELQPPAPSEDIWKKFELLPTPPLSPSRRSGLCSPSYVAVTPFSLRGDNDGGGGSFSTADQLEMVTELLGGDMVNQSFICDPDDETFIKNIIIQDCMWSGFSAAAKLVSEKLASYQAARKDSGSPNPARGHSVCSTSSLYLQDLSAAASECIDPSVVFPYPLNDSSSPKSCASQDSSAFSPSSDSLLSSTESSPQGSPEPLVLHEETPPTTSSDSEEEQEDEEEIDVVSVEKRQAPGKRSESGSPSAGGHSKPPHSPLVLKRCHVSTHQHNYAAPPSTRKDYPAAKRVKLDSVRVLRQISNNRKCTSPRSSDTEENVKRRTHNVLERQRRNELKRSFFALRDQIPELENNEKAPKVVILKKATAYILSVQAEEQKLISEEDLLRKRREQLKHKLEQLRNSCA
pure human c-JUN protein, sequence (P05412 whole entry): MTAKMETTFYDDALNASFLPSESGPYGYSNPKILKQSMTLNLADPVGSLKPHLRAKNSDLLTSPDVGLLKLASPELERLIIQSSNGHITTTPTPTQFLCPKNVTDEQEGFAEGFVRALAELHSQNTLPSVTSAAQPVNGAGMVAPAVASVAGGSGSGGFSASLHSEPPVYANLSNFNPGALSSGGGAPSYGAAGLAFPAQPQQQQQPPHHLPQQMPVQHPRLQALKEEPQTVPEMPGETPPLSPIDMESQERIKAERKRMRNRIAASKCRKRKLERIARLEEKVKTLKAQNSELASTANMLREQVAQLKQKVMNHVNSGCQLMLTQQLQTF
pure human MYC protein, sequence (P01106 16-454): as the sequence (P01106 16-454, one chain of several) above
MAX, sequence (P01106 16-454 partner limits assumed): as the sequence (P01106 16-454, one chain of several) above
MAX, sequence (P61244 whole entry): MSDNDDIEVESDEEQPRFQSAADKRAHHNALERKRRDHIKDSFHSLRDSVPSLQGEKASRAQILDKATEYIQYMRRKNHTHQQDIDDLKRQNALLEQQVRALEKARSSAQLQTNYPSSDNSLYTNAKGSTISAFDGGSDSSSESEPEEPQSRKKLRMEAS
MYC, sequence (P01106 16-454): as the sequence (P01106 16-454, one chain of several) above
endogenous c-MYC, sequence (P01106 16-454): as the sequence (P01106 16-454, one chain of several) above
C171Y mutant MYC protein (with MAX), sequence (P01106 16-454 C186Y): as the sequence (P01106 16-454, one chain of several) above, with C171Y counted along it
pure human MYC C171Y mutant protein, sequence (P01106 16-454 C186Y): as the sequence (P01106 16-454, one chain of several) above, with C171Y counted along it

With `C#CCOc1ccc(NC(=O)c2ccc(CNC(=O)C=C)cc2)c(Oc2ccc(OCC)cc2)c1` [EN4-alkyne-2, 4-(acrylamidomethyl)-N-(2-(4-ethoxyphenoxy)-4-(prop-2-yn-1-yloxy)phenyl) benzamide], the “probe labeling of C171Y mutant MYC compared to wild-type” value in [1] is listed as “labeling was not observed”.
A word on the EC50: it is the concentration at which the effect is half-maximal. Regarding `C#Cc1ccc(Oc2ccc(OCC)cc2)c(NC(=O)c2ccc(CNC(=O)C=C)cc2)c1` [EN4-alkyne-4, 4-(acrylamidomethyl)-N-(2-(4-ethoxyphenoxy)-5-ethynylphenyl)benzamide], in [2] (Homo sapiens, HEK-293T, read-out: EC50 in MYC luciferase reporter assay), the EC50 stood at 1.4 µM. For the same compound, on endogenous c-MYC, the “enrichment of endogenous c-MYC versus vehicle” value was “significantly enriched endogenous c-MYC”.
On to `C=CC(=O)NCc1ccc(C(=O)Nc2ccccc2Oc2ccc(OCC)cc2)cc1` [EN4], for which the “MYC inhibitory effect in cells expressing C171Y FLAG-MYC compared to WT FLAG-MYC” value with C171Y FLAG-MYC is given as “significantly attenuated”. In addition, the MYC thermal stability entry on MYC is reported as “significantly reduced MYC thermal stability”. Moreover, in the experiment with MIZ1 or ZBTB17, the “level of MYC binding partner MIZ1 or ZBTB17” value was “upregulation”. In experiment [3], the “cell survival of MYC-transformed MCF10A cells” value is “impaired the cell survival”. Moreover, the “inhibition of MYC luciferase reporter activity upon JUN knockdown compared to control cells” value in experiment [4] is “comparable inhibitory effects”. Besides, the “expression of direct MYC target genes and MYC-regulated gene targets” value in the experiment on MYC target genes is “significantly downregulated”. Besides, in the experiment on parental MCF10A cells, the “cell survival of parental MCF10A cells” value is reported as “but not parental MCF10A cells”. In addition, the “competition against IA-rhodamine labeling of pure JUN” value on pure human c-JUN protein is given as “competition of EN4 against labeling of pure JUN protein”. Also, the “competition of EN4-alkyne-2 labeling of pure MYC” value at pure human MYC protein is on record as “displaced the labeling of EN4-alkyne-2”. In addition, the IC50 in experiment [5] (read-out: 50 % inhibitory concentration (IC50) for MYC/MAX binding to the E-box response element DNA consensus sequence, dose-response, Fig. 1d, pre-incubated with MYC 30 min before MAX) amounted to 6.7 µM. In addition, the “tumor growth in vivo” value in experiment [6] was “significantly attenuated tumor growth”. For the same compound, the “inhibition of MYC/MAX DNA binding with C171Y mutant compared to wild-type MYC” value in [7] is on record as “significantly attenuated”. Also, in experiment [8], the MYC protein levels entry is recorded as “substantially reduced”; the “protein levels of CDK2 and CDC25A” value was “significantly lowered”. Besides, in [2] (50 μM, 24 h, HEK293T, Fig. 1b), the “inhibition of MYC transcriptional activity in covalent ligand screen” value was “strongest inhibition”. The compound also returned an inhibition of proliferation in experiment [9] greater than 90%. The MAX thermal stability entry at MAX is “reduced the thermal stability”.
On to `CCOc1ccc(Oc2ccccc2NC(=O)c2ccc(CNC(=O)CCl)cc2)cc1` [EN4–3, 4-((2-chloroacetamido)methyl)-N-(2-(4-ethoxyphenoxy)phenyl)benzamide], for which the “activity in MYC luciferase reporter assay” value in experiment [2] (HEK293T) is “loss of activity”.
As for `CCOc1ccc(Oc2ccccc2NC(=O)c2ccc(CNC(=O)/C=C/C(F)(F)F)cc2)cc1` [EN4–6, (E)-N-(2-(4-ethoxyphenoxy)phenyl)-4-((4,4,4-trifluorobut-2-enamido)methyl) benzamide], in experiment [2] (HEK293T), the “activity in MYC luciferase reporter assay” value is on record as “loss of activity”.
For the compound `CCOc1ccc(Oc2ccccc2NC(=O)c2ccc(CNC(=O)CC)cc2)cc1` [EN4–18, N-(2-(4-ethoxyphenoxy)phenyl)-4-(propionamidomethyl)benzamide], the “inhibition of MYC/MAX DNA binding in vitro” value in experiment [5] (Fig. S4) is “significantly inhibits MYC/MAX DNA binding”. For the same compound, the “activity in MYC luciferase reporter assay” value in [2] (HEK293T) was “inhibited MYC luciferase reporter activity”.

The values are drawn from PMC7854864 (Cell chemical biology, 2020).
